OX1R antag-1 = OX1R (HCRTR1) antagonists, primary screen, fluorescence, CHO/OX1R cells, Fluo-8 calcium, orexin A; AID 434989, 2010; Fluo-8 calcium fluorescence; Orexin/Hypocretin receptor type 1 (Homo sapiens), O43613; inhibition, % at 5 µM; actives 0.43% (n = 330,000);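 active = inhibition above its plate's threshold, mean inhibition of all tested compounds on the plate plus 3 SD, cut at about 37% in these data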;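 note: 0% = orexin A challenge wells and 100% = SB-334867-A antagonist wells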
Target sequence (O43613 whole entry, looked up): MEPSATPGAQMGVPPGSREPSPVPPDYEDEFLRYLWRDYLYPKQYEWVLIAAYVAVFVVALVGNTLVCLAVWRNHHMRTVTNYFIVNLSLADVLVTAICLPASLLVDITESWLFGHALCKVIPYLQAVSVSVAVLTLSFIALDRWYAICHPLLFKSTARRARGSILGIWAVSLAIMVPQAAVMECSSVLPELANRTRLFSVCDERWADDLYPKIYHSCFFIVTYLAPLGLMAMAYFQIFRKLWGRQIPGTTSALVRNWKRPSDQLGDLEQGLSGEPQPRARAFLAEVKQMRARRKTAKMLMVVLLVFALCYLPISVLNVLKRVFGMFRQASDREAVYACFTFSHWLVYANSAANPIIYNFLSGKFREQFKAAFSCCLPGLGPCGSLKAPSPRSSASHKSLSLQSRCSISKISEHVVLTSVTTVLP
MPTP inh = mitochondrial permeability transition pore inhibitors, primary screen, biochemical, isolated mouse mitochondria, absorbance. Ca2+ swelling absorbance, 30 min. inhibition, % at 10 µM. actives 1.4% (n = 360,000);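 active = inhibition of 50% or more, scaled per plate between neutral and stimulator controls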;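 note: 0% = DMSO wells given calcium and 100% = 1 mM EGTA wells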
GPR7 antagonist = GPR7 receptor antagonists, primary screen, cell-based, fluorescence, single concentration. Neuropeptides B/W receptor type 1 (Homo sapiens), P48145. GPR7-expressing cells, fluorescence antagonist assay. inhibition, % at 4.4 µM. actives 1.1% (n = 290,000). AID 1861, 2009; in the data active = inhibition above about 16%, passing the limit was not always enough;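 note: cells stimulated with the agonist NPW; 0% = agonist with vehicle and 100% = vehicle without agonist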
OX1R antag-2 = antagonists of human orexin 1 receptor (OX1R); Orexin/Hypocretin receptor type 1 (Homo sapiens), O43613; OX1R-expressing cells, FRET antagonist read-out; inhibition, % at 6.6 µM; actives 1.8% (n = 330,000); AID 485270, 2010; in the data active = inhibition mostly above about 38%, no sharp cut-off; inactive = mostly below about 40%;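 note: 0% = agonist challenge alone and 100% = reference antagonist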
CHO parental Ca = ATP-evoked calcium signal inhibitors, parental CHO, primary screen, counter-screen for OX1R antagonist project, cell-based, fluorescence, Fluo-8 calcium dye | parental CHO-K1, ATP-induced calcium, Fluo-8 fluorescence | inhibition, % at 5.6 µM | actives 0.63% (n = 330,000);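 active = inhibition above that plate's mean sample inhibition plus 3 SD, cut at about 26% in these data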;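 note: 0% = ATP-challenged DMSO wells and 100% = DMSO wells without ATP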
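Assay system: untransfected parental CHO cell line. Also added: ATP agonist challenge. Dosing: one dose, 5.6 µM nominal. Measured by: Fluo-8 fluorescence. Read-out: % inhibition. Benchmarks: ATP wells versus no-ATP DMSO wells. Repeats: no replicates.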
Starred values were filed as active, the others as inactive; nt = no result shown. Shown are actives, neighbours in structure and some others; about 3.8% of the full set was active somewhere.

SMILES	OX1R antag-1	MPTP inh	GPR7 antagonist	OX1R antag-2	CHO parental Ca
CC(=O)Nc1cccc2c1C(=O)N(c1ccccc1OC(C)=O)C2=O	-26	2	-5	17	14
Fc1ccc(-c2ccc(Nc3cccc(F)c3)nn2)cc1	0	2	-3	13	44*
CCC1(c2ccccc2)NC(=O)N(CC(=O)NCCN2C(=O)S/C(=C\c3cccnc3)C2=O)C1=O (stereo not given)	-13	0	nt	57*	-14
O=C(CNC(=O)c1ccccn1)N=Nc1c(O)[nH]c2ccccc12	5	-1	-12	71*	3
COc1ccc(C2(C)NC(=O)N(CC(=O)c3cc(C)n(C4CC4)c3C)C2=O)cc1 (stereo not given)	52*	-1	nt	4	26
CC(C)CC(=O)N=Nc1c(O)[nH]c2ccccc12	-10	3	-9	53*	-5
Cc1ccc(C(=O)Nc2ccccc2C(=O)O)cc1NC(=O)COc1c(C)cccc1C	-21	-3	-14	41*	-8
COCCN1C(=O)/C(=C/c2ccc(N3CCCC3)cc2C)SC1=S	32	12	14	12	31*
CN(Cc1ccccc1)C(=O)c1csc([C@@H]2O[C@H](CO)[C@H](O)[C@H](O)[C@H]2O)n1	nt	0	nt	nt	nt
COc1ccc(-c2csc3nc(-c4ccccc4OC)oc(=O)c23)cc1	-14	2	-11	15	-5
COc1cccc(C(=O)Nc2ccc(NC(C)=O)cc2)c1	4	0	-3	3	-2
COc1cccc(/C=C(/C(=O)OCC(=O)NC2CCCC(C)C2C)c2ccccc2)c1 (stereo not given)	-9	10	-12	7	65*
CCOC(=O)c1c(NC(=O)c2ccco2)sc2c1CCCC2	-9	4	-14	8	-5
Cc1nc(NCCc2cnc[nH]2)c2oc3ccccc3c2n1	-30	-3	0	17	-14
COc1cccc(N2CCN(CC(=O)N3CCN(S(=O)(=O)c4ccc(Cl)cc4)CC3)CC2)c1	nt	0	nt	nt	nt
COc1ccc(C(=O)OCC(=O)c2c[nH]c3ccccc23)cc1OC	18	-1	nt	32*	-11
CCCCCCNS(=O)(=O)c1ccc(OC)c(OC)c1	-21	4	3	12	-15
O=C(NCc1ccccc1CN1CCCC1)c1cc2ccccc2o1	-12	0	nt	-3	-12
O=C(Nc1ccc([N+](=O)[O-])cc1)c1ccccc1	7	3	0	15	3
Cc1ccc(F)cc1C(=O)N1CCOCC1c1cc(C(=O)Nc2ccccc2)no1 (stereo not given)	nt	-2	nt	nt	nt
Cc1cc(C)c(C#N)c(SCc2nnc(-c3ccccc3[N+](=O)[O-])o2)n1	-13	1	-3	16	0
CC(C)C(C)NC(=O)COc1ccc(-c2ccccc2)cc1 (stereo not given)	20	4	2	48	7
C/C(=N\NC(=O)Cc1ccc(Cl)c(Cl)c1)c1cccnc1	nt	-1	2	nt	nt
Cn1c(CNC(=O)c2ccccc2F)nnc1SCC(=O)c1ccccc1	-24	-1	-12	12	-13
CC(=O)c1ccc(N2CCC(c3cc(-c4ccc(Cl)cc4)n[nH]3)CC2)c([N+](=O)[O-])c1	15	45	1	28	43*
SMILES	OX1R antag-1	MPTP inh	GPR7 antagonist	OX1R antag-2	CHO parental Ca
O=C1C=C(N2CCOCC2)c2ccccc2C1=O	-13	4	-9	64*	-3
C=Cc1ccc(Cn2nc(-c3ccccc3)ccc2=O)cc1	-3	4	22	7	50*
COc1ccc(C(=O)Nc2cccc3cccnc23)cc1OC	-15	-3	0	49*	-15
CCCCCCn1c(=O)[nH]c2nc3cc(N)ccc3nc2c1=O	75*	nt	16	18	51*
C#CCOCCOCCOCCNc1nc(N2CCN(C(=O)CCCCCCCCCCNC(=O)[C@H]([C@@H](C)CC)n3cc(CCCCCN)nn3)CC2)nc(N2CCN(C(=O)CCCCCCCCCCNC(=O)[C@@H]([C@H](C)CC)n3cc(CCCCCN)nn3)CC2)n1	32	nt	nt	-4	79*
CCOC(=O)c1nn(-c2sc(C(=O)OC)c(C)c2C(=O)OC)cc1O	-5	0	19*	4	-4
COC(=O)CCNS(=O)(=O)c1ccc2nsnc2c1	-13	-3	nt	63*	-5
COc1ccc(CC(=O)Nc2ccc(S(=O)(=O)N3CCCC3)cc2)c(OC)c1	-8	-3	nt	5	-11
N#Cc1cc2nc(O)c(O)nc2cc1[N+](=O)[O-]	12	0	nt	76*	1
Cc1cc(C)n2nc(Sc3ncccc3[N+](=O)[O-])nc2n1	-6	0	-9	45*	-1
COc1ccccc1CNC(=O)CSCc1cnn(-c2ccccc2)c1-n1cccc1	-21	18	-7	15	-17
Cc1ccc(CN2C(=O)C(C)Nc3ncnc(N4CCN(c5ccccn5)CC4)c32)cc1 (stereo not given)	-23	0	nt	21	-27
Cc1ccc(C(=O)NCCCc2ccccc2)s1	3	-1	-7	14	-9
N#Cc1cc([N+](=O)[O-])ccc1NC(=O)COC(=O)C1CCC(=O)N1 (stereo not given)	-14	0	nt	42*	-5
Cc1ccc(O)c(-c2cc(-c3cccc(Br)c3)n[nH]2)c1	24	5	-15	12	54*
CCCn1c(SCC(=O)NCCCN2CCCC2=O)nc2ccccc2c1=O	-9	1	nt	3	-28
CCCC(c1nnnn1Cc1ccc(F)cc1)N1CCN(C2CCCCC2)CC1 (stereo not given)	-33	3	33*	17	-28
O=C(O)CC1(CC(=O)Nc2cc(C(F)(F)F)cc(C(F)(F)F)c2)CCCCC1	2	37	-4	42*	-2
CCN(CC)c1ccc(-c2nn3c(-c4ccccc4OC)nnc3s2)cc1	29	18	0	39*	30*
COc1cc(CCC(=O)OCC(=O)NCCc2ccc(S(N)(=O)=O)cc2)cc(OC)c1OC	20	-1	nt	3	-3
Brc1cc(Br)cc(CN2CCSCC2)c1	3	2	0	10	-18
CC(=O)N1c2ccccc2C(=O)C1N(C)c1ccc(C)cc1 (stereo not given)	-12	-1	-8	11	-5
CNC(=S)N(Cc1ccc(Cl)cc1)Cc1cccs1	-19	4	3	13	-5
O=C(OCC(=O)N1CCN(C(=O)c2ccco2)CC1)c1cc(-c2cccc(Br)c2)nc2ccccc12	24	4	0	62*	-22

High-throughput results (PubChem BioAssay)
